Results from ChEMBL document CHEMBL1153998, “Discovery and structure-activity study of a novel benzoxaborole anti-inflammatory agent (AN2728) for the potential topical treatment of psoriasis and atopic dermatitis” (Bioorg Med Chem Lett, 2009).
Active and inactive are the calls of the source. The rule behind the calls is not given here.

What was measured:
[1] = biological target: High affinity 3',5'-cyclic-AMP phosphodiesterase 7A (Homo sapiens, UniProt Q13946); assay: Inhibition of human recombinant PDE7A1 expressed in baculovirus-infected insect Sf9 cells by modified two-step method
Outline: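 PDE7A1 was a human recombinant enzyme from a baculoviral expression system, tested in a modified two-step assay. Its substrate concentration was reduced compared with the other panel isozymes. IC50 values were calculated from the means of three experiments.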

[2] = biological target: T1, Phosphodiesterase 4 (Homo sapiens, UniProt P27815+Q08499+Q07343+Q08493); assay: Inhibition of PDE4 in human U937 cells assessed as accumulation of [3H]adenosine by scintillation counting; format: cell-based; conditions: u-937
[3] = tested on: PBMC; assay: Antiinflammatory activity in human PBMC assessed as inhibition of IL1-beta release by FACSArray analysis; format: functional, cell-based
[4] = tested on: PBMC; assay: Antiinflammatory activity in human PBMC assessed as inhibition of phytohemagglutininin-induced IFN-gamma release after 24 hrs by FACSArray analysis; format: functional, cell-based
[5] = tested on: PBMC; assay: Antiinflammatory activity in human PBMC assessed as inhibition of IL4 release by FACS Array analysis; format: functional, cell-based
[6] = tested on: PBMC; assay: Antiinflammatory activity in human PBMC assessed as inhibition of phytohemagglutininin-induced IL2 release after 24 hrs by FACS Array analysis; format: functional, cell-based
[7] = tested on: PBMC; assay: Antiinflammatory activity in human PBMC assessed as inhibition of phytohemagglutininin-induced IL5 release after 48 hrs by FACS Array analysis; format: functional, cell-based
[8] = tested on: L929; assay: Cytotoxicity against mouse L929 cells up to 100 uM; format: cell-based
[9] = tested on: PBMC; assay: Antiinflammatory activity in human PBMC assessed as inhibition of LPS-induced TNFalpha release in after 24 hrs by FACS Array analysis; format: functional, cell-based
[10] = tested on: PBMC; assay: Antiinflammatory activity in human PBMC assessed as inhibition of phytohemagglutininin-induced IL10 release after 48 hrs by FACS Array analysis; format: functional, cell-based
[11] = biological target: Phosphodiesterase 3 (Homo sapiens, UniProt Q14432+Q13370); assay: Inhibition of human recombinant PDE3 catalytic domain expressed in baculovirus-infected insect Sf9 cells by modified two-step method
Outline: (§1)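 Human recombinant enzymes from a baculoviral expression system, tested in a modified two-step PDE assay as part of a PDE1–11 isozyme panel. IC50 values were calculated from the means of three experiments.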

[12] = biological target: Dual 3',5'-cyclic-AMP and -GMP phosphodiesterase 11A (Homo sapiens) (UniProt Q9HCR9); assay: Inhibition of human recombinant PDE11 expressed in baculovirus-infected insect Sf9 cells at 10 uM by modified two-step method
[13] = tested on: Mus musculus; assay: Antiinflammatory activity in mouse ear edema model assessed as inhibition of PMA-induced ear edema at 1 mg/ear administered 2 times 30 mins before and 15 mins after PMA challenge measured after 6 hrs of PMA application relative to control; format: functional
[14] = biological target: Phosphodiesterase 8 (Homo sapiens) (UniProt O95263+O60658); assay: Inhibition of human recombinant PDE8 expressed in baculovirus-infected insect Sf9 cells at 10 uM by modified two-step method
[15] = biological target: High affinity cGMP-specific 3',5'-cyclic phosphodiesterase 9A (Homo sapiens) (UniProt O76083); assay: Inhibition of human recombinant PDE9 expressed in baculovirus-infected insect Sf9 cells at 10 uM by modified two-step method
[16] = biological target: cAMP and cAMP-inhibited cGMP 3',5'-cyclic phosphodiesterase 10A (Homo sapiens) (UniProt Q9Y233); assay: Inhibition of human recombinant PDE10 expressed in baculovirus-infected insect Sf9 cells at 10 uM by modified two-step method
[17] = biological target: Dual specificity calcium/calmodulin-dependent 3',5'-cyclic nucleotide phosphodiesterase 1A (Homo sapiens, UniProt P54750); assay: Inhibition of human recombinant PDE1A3 expressed in baculovirus-infected insect Sf9 cells by modified two-step method; outline: as §1
[18] = biological target: cGMP-specific 3',5'-cyclic phosphodiesterase (Homo sapiens) (UniProt O76074); assay: Inhibition of human recombinant PDE5 expressed in baculovirus-infected insect Sf9 cells at 10 uM by modified two-step method
[19] = biological target: Phosphodiesterase 6 (Homo sapiens) (UniProt Q13956+P18545+P35913+O43924+P16499+P51160); assay: Inhibition of human recombinant PDE6 expressed in baculovirus-infected insect Sf9 cells at 10 uM by modified two-step method
[20] = biological target: T1, Phosphodiesterase 4; assay: Inhibition of human recombinant PDE4 catalytic domain expressed in baculovirus-infected insect Sf9 cells by modified two-step method
[21] = biological target: cGMP-dependent 3',5'-cyclic phosphodiesterase (Homo sapiens) (UniProt O00408); assay: Inhibition of human recombinant PDE2 expressed in baculovirus-infected insect Sf9 cells at 10 uM by modified two-step method
[22] = tested on: Mus musculus; assay: Antiinflammatory activity in mouse ear edema model assessed as inhibition of PMA-induced ear edema at 3 mg/ear administered 2 times 30 mins before and 15 mins after PMA challenge measured after 6 hrs of PMA application relative to control; format: functional

Sequence of Dual specificity calcium/calmodulin-dependent 3',5'-cyclic nucleotide phosphodiesterase 1A (P54750 whole entry): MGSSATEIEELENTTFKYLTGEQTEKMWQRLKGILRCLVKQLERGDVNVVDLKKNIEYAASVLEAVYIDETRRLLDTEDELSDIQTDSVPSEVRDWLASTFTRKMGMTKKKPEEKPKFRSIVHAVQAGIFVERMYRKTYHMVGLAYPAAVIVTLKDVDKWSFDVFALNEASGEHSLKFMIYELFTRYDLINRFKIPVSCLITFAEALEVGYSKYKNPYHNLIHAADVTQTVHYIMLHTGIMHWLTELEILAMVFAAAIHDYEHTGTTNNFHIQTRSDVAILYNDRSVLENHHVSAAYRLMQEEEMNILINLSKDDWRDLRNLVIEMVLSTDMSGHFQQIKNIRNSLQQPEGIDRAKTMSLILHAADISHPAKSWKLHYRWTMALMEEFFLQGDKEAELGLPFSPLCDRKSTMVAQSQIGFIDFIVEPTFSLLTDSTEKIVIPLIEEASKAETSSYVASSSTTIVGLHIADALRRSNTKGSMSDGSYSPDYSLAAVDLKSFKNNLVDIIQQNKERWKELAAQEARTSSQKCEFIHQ
Sequence of Phosphodiesterase 8 (Homo sapiens) (O60658 whole entry, looked up): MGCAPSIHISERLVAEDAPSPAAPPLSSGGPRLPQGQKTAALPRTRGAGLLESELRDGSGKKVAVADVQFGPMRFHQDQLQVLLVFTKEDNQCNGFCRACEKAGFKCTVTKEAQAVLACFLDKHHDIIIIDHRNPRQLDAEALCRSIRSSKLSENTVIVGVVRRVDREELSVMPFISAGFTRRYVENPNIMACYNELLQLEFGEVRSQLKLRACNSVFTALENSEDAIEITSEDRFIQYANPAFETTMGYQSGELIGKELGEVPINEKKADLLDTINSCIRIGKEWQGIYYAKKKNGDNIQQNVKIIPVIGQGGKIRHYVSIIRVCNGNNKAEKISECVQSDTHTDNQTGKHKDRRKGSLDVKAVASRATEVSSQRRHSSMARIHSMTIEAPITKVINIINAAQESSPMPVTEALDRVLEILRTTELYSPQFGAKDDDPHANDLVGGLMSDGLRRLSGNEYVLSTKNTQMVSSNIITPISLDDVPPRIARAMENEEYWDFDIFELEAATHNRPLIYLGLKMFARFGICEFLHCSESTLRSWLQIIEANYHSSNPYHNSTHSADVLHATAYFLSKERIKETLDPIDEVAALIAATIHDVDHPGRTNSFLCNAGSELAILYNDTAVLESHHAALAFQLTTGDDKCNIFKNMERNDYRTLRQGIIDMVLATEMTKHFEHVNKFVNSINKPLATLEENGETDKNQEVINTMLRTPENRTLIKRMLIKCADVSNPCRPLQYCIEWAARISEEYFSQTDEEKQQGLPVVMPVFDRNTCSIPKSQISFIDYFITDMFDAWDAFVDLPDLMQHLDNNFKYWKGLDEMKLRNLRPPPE
Sequence of Phosphodiesterase 8 (Homo sapiens) (O95263 whole entry, looked up): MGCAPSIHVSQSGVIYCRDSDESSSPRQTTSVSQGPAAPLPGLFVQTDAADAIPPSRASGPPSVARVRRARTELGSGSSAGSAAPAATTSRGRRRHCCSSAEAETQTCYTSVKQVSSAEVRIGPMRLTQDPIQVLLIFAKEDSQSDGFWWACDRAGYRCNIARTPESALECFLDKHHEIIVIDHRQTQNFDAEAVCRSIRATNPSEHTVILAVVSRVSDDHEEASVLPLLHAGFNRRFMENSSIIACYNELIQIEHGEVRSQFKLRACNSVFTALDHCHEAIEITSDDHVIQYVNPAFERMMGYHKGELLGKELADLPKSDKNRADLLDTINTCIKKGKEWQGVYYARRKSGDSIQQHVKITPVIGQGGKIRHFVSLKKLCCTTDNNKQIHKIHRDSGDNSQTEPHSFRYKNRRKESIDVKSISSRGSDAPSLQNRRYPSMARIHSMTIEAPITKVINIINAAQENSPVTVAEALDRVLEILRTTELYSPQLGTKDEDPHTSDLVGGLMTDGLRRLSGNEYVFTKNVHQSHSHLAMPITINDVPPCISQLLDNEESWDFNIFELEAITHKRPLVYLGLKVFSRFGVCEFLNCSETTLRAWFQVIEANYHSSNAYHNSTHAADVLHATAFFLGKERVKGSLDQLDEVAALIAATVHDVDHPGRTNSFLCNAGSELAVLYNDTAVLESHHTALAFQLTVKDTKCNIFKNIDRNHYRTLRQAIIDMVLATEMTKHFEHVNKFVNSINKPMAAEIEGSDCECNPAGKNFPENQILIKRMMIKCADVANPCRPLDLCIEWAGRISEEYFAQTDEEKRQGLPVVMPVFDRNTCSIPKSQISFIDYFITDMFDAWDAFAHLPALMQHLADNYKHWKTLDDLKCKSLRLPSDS
Sequence of High affinity 3',5'-cyclic-AMP phosphodiesterase 7A (Q13946 whole entry): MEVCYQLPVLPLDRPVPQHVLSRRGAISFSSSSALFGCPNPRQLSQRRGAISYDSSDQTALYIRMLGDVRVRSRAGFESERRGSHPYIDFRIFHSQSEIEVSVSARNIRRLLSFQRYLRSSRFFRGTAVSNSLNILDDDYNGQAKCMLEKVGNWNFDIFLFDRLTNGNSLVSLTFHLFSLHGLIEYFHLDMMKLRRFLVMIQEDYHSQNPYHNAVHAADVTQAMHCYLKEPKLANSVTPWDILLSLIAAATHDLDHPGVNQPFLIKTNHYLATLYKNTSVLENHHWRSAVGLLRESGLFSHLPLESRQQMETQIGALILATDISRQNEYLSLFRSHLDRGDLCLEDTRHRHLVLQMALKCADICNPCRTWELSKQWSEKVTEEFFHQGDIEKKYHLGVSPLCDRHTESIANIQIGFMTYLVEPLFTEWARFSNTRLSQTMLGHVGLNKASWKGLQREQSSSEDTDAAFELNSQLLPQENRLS
Sequence of cGMP-dependent 3',5'-cyclic phosphodiesterase (Homo sapiens) (O00408 whole entry): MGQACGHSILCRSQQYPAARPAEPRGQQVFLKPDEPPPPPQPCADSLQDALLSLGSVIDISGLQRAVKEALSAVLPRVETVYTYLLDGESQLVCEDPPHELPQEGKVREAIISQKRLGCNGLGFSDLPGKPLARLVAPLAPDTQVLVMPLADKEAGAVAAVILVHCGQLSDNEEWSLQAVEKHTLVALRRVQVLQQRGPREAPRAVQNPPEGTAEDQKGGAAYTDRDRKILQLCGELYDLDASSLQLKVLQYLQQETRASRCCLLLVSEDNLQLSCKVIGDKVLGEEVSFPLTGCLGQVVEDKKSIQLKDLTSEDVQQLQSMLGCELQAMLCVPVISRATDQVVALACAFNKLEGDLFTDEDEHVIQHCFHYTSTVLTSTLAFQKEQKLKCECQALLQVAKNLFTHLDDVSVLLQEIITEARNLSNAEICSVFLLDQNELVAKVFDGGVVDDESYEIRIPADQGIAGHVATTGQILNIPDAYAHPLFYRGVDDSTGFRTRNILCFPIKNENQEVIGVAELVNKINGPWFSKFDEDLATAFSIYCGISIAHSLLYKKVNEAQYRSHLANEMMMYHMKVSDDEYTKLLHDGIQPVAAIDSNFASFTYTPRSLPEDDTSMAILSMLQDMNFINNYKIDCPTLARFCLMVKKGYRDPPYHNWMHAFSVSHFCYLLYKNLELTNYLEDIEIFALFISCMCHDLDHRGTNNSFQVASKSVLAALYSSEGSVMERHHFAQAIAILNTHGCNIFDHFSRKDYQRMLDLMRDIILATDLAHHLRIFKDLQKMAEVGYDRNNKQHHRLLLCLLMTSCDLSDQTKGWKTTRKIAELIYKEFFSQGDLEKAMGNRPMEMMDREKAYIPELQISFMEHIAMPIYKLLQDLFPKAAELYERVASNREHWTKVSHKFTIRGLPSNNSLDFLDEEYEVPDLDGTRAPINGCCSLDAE
Sequence of cAMP and cAMP-inhibited cGMP 3',5'-cyclic phosphodiesterase 10A (Homo sapiens) (Q9Y233 whole entry): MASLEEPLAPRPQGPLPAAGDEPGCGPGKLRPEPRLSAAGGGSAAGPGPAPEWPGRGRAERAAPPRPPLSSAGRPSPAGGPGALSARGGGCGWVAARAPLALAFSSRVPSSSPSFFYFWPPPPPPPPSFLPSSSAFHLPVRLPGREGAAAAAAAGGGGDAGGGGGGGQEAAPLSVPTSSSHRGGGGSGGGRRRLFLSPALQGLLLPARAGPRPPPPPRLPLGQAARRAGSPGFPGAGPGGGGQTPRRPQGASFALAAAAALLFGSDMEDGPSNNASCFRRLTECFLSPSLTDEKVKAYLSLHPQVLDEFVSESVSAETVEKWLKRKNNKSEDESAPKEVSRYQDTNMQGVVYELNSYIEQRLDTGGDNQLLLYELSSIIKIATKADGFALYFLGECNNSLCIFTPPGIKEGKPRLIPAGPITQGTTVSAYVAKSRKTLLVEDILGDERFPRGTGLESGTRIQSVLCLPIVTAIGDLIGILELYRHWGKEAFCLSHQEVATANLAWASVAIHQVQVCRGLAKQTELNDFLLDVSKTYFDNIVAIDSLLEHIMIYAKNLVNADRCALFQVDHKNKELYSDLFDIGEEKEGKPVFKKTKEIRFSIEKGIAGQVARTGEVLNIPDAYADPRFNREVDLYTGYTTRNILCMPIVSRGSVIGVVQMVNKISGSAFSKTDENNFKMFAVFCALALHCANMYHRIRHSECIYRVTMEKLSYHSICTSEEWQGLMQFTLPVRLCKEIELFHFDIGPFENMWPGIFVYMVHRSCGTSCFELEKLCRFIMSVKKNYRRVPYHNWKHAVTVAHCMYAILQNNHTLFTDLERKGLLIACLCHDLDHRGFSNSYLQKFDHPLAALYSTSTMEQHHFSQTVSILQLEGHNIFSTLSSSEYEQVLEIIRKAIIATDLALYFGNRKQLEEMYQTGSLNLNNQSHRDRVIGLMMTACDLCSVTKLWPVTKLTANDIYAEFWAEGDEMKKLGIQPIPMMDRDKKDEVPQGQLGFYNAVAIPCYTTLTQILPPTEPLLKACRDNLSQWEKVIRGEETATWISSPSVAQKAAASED

SMILES: Cc1ccc([N+](=O)[O-])cc1S(=O)(=O)N(C)C
- IC50 [1]: 2.2 µM

SMILES: CCN(CC)C(=O)c1ccc(Oc2ccc3c(c2)COB3O)cc1
- IC50 [2]: 1.5 µM

SMILES: N#Cc1ccc(Oc2cccc3c2B(O)OC3)cc1
- IC50 [2]: > 30 µM

SMILES: N#Cc1ccc(Oc2ccc3c(c2)B(O)OC3)cc1
- inhibition [3]: inactive
- IC50 [4]: > 10 µM
- inhibition [5]: inactive
- IC50 [6]: > 10 µM
- IC50 [7]: > 10 µM
- Activity [8]: Non-toxic
- IC50 [9]: > 10 µM
- IC50 [10]: > 10 µM
- IC50 [2]: > 30 µM

SMILES: OB1OCc2cc(Oc3ccccc3)ccc21
- IC50 [2]: 6.8 µM

SMILES: OB1OCc2cc(Oc3ccc(Cl)cc3)ccc21
- IC50 [2]: 1.3 µM

SMILES: N#Cc1ccccc1Oc1ccc2c(c1)COB2O
- IC50 [2]: 3.7 µM

SMILES: CN1CCN(S(=O)(=O)c2ccc(Oc3ccc4c(c3)COB4O)cc2)CC1
- IC50 [2]: > 30 µM

SMILES: O=C(c1ccc(Oc2ccc3c(c2)COB3O)cc1)N1CCOCC1
- IC50 [2]: 0.57 µM

SMILES: O=C(O)c1ccc(Oc2ccc3c(c2)COB3O)cc1
- inhibition [3]: inactive
- IC50 [4]: > 10 µM
- inhibition [5]: inactive
- IC50 [6]: > 10 µM
- IC50 [7]: > 10 µM
- Activity [8]: Non-toxic
- IC50 [9]: > 10 µM
- IC50 [10]: > 10 µM
- IC50 [2]: 6.4 µM

SMILES: O=C1CCc2cc(OCCCCc3nnnn3C3CCCCC3)ccc2N1 [CILOSTAZOL]
- IC50 [11]: 0.84 µM

SMILES: N#Cc1ccc(Oc2cccc3c2COB3O)cc1
- IC50 [2]: 6 µM

SMILES: N#Cc1ccc(Oc2ccc3c(c2)COB3O)cc1 [CRISABOROLE]
- inhibition [12]: inactive
- inhibition (INH) [13]: 78%
- inhibition [14]: inactive
- inhibition [3]: inactive
- IC50 [4]: 0.83 µM
- inhibition [15]: inactive
- inhibition [5]: inactive
- IC50 [6]: 0.61 µM
- IC50 [7]: 2.4 µM
- inhibition [16]: inactive
- Activity [8]: Non-toxic
- IC50 [17]: 6.1 µM
- IC50 [9]: 0.54 µM
- IC50 [11]: 6.4 µM
- IC50 [10]: 5.3 µM
- inhibition [18]: inactive
- inhibition [19]: inactive
- IC50 [20]: 0.11 µM
- inhibition [21]: inactive
- IC50 [2]: 0.49 µM

SMILES: OB1OCc2cc(Oc3ccc(C(F)(F)F)cc3)ccc21
- IC50 [2]: 0.45 µM

SMILES: COc1ccc(C2CNC(=O)C2)cc1OC1CCCC1 (stereo not drawn) [ROLIPRAM]
- inhibition (INH) [13]: 6%
- IC50 [4]: 0.23 µM
- inhibition (INH) [22]: 53%
- IC50 [6]: 0.23 µM
- IC50 [7]: 0.5 µM
- IC50 [9]: 0.16 µM
- IC50 [10]: 0.88 µM

SMILES: Cc1ccc(Oc2ccc3c(c2)COB3O)cc1
- IC50 [2]: 2 µM

SMILES: COCc1nc2c([nH]1)c(=O)n(C)c(=O)n2CC(C)C
- IC50 [17]: 10 µM

SMILES: N#Cc1cccc(Oc2ccc3c(c2)COB3O)c1
- IC50 [2]: 4.4 µM

SMILES: CCN(CC)S(=O)(=O)c1ccc(Oc2ccc3c(c2)COB3O)cc1
- IC50 [2]: 3.4 µM

SMILES: C[C@@H]1C[C@H]2[C@@H]3CCC4=CC(=O)C=C[C@]4(C)[C@@]3(F)[C@@H](O)C[C@]2(C)[C@@]1(O)C(=O)CO [DEXAMETHASONE]
- inhibition (INH) [13]: 72%

SMILES: OB1OCc2cc(Oc3ccc(F)cc3)ccc21
- IC50 [2]: 7.7 µM

SMILES: COc1ccc(Oc2ccc3c(c2)COB3O)cc1
- IC50 [2]: 2.7 µM
